ChEMBL document CHEMBL2169785, “Inhibition of Acyl-CoA: cholesterol acyltransferase (ACAT), overexpression of cholesterol transporter gene, and protection of amyloid β (Aβ) oligomers-induced neuronal cell death by tricyclic pyrone molecules” (J Med Chem, 2012)
Values belong to the compound of their own block, whether it stands above or below them. The source made the active and inactive calls. The rule behind the calls is not given here.

Assays:
[1] = Cytotoxicity against human MC65 cells by MTT assay; format: cell-based; details: read-out: TD50 (the source's name)
Outline: (§1)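 MC65 neuroblastoma cells carrying a tetracycline-repressible SβC gene (APP C99 fragment); induction causes intraneuronal Aβ oligomer accumulation and cell death after three days. Viability read by MTT. EC50 (median effective concentration for protection) and TD50 (median toxic concentration) derived; TI = TD50/EC50. Triplicate experiments, standard errors calculated.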

[2] = Neuroprotective activity in […] human MC65 cells assessed as protection against APP-induced cell death by MTT assay; format: functional, cell-based; outline: as §1
[3] = Therapeutic index, ratio of TD50 for human MC65 cells to EC50 for […] human MC65 cells; format: cell-based; details: read-out: TI; outline: as §1
[4] = Induction of ABCA1 mRNA expression in human MC65 cells after 24 hrs; format: functional, cell-based; details: MC65, 24 h
Outline: (§2)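 Cells (MC65 or Huh-7) incubated 24 h with compound or mock medium. ABCA1 gene expression measured with a Gene Expression Assay and compared with mock-treated cells to derive EC50.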

[5] = test system: ACAT; experiment: Therapeutic index, ratio of TD50 for human MC65 cells to IC50 for ACAT activity in human MC65 cells; format: cell-based; details: read-out: TI
[6] = target: T1, Sterol O-acyltransferase 1 (Homo sapiens, UniProt P35610); experiment: Inhibition of ACAT activity in human MC65 cells using NBD-cholesterol staining after 24 hrs by fluorescence assay
T1 sequence (P35610 whole entry): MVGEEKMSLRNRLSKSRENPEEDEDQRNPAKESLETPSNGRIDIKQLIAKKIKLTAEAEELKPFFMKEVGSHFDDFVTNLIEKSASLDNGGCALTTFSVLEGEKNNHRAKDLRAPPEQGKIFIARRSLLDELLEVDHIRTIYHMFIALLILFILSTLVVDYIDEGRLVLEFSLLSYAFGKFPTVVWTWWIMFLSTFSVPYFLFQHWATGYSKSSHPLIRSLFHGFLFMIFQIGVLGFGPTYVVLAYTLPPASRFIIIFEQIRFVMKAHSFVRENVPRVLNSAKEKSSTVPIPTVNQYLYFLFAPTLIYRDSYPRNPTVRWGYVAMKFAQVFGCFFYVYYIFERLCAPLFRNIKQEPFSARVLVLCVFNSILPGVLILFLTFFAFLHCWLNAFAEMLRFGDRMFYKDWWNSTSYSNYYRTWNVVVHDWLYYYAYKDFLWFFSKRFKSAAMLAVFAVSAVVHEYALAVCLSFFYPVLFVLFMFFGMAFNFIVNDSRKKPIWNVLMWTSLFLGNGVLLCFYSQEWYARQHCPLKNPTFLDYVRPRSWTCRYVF

[7] = test system: Huh-7; experiment: Induction of ABCA1 mRNA expression in human HuH7 cells after 24 hrs; format: functional, cell-based; details: Huh-7, 24 h; outline: as §2
[8] = test system: MC65; experiment: Neuroprotective activity in tetracycline-deprived human MC65 cells assessed as protection against APP-induced cell death up to 50 uM by MTT assay

Compound: COc1ccc(CNCC(C)[C@H]2CCC3=Cc4c(cc(C)oc4=O)O[C@H]3C2)cc1O (mixture of isomers)
CC50 [1]: > 50 µM | EC50 [2]: 1.56 µM | selectivity ratio [3]: > 32.1

EC50 [4]: 2.2 µM | IC50 [6]: 1.8 µM
Compound: Cc1cc2c(c(=O)o1)C=C1CC[C@H](C(C)CNCc3ccc(O)c(F)c3)C[C@@H]1O2 (mixture of isomers)
selectivity ratio [5]: > 28 | CC50 [1]: > 50 µM | EC50 [2]: 0.067 µM | selectivity ratio [3]: > 746

Compound: Cc1cc2c(c(=O)o1)C=C1CC[C@H](C(C)CNCc3ccc(OCc4ccccc4)c(OCc4ccccc4)c3)C[C@@H]1O2 (mixture of isomers)
CC50 [1]: 9.38 µM | EC50 [2]: 0.662 µM | selectivity ratio [3]: 14.2

Compound: Cc1cc2c(c(=O)o1)C=C1CC[C@H](C(C)CNCc3ccc(O)c([N+](=O)[O-])c3)C[C@@H]1O2 (mixture of isomers)
CC50 [1]: > 50 µM | EC50 [2]: 3.85 µM | selectivity ratio [3]: > 13

Compound: Cc1cc2c(c(=O)o1)C=C1CC[C@H](C(C)CNCc3ccc(OCCO)cc3)C[C@@H]1O2 (mixture of isomers)
CC50 [1]: > 50 µM | EC50 [2]: 24.5 µM | selectivity ratio [3]: > 2.04

EC50 [4]: 1.1 µM | EC50 [7]: 0.6 µM
Compound: Cc1cc2c(c(=O)o1)C=C1CC[C@H](C(C)CNCc3ccc(O)cc3)C[C@@H]1O2 (mixture of isomers)
CC50 [1]: 37 µM | EC50 [2]: 0.07 µM

Compound: Cc1cc2c(c(=O)o1)C=C1CC[C@H](C(C)CNCc3ccc(O)c(Br)c3)C[C@@H]1O2 (mixture of isomers)
CC50 [1]: > 50 µM | EC50 [2]: 0.639 µM | selectivity ratio [3]: > 78.2

Compound: Cc1cc2c(c(=O)o1)C=C1CC[C@H](C(C)CNCc3ccccc3O)C[C@@H]1O2 (mixture of isomers)
CC50 [1]: 30.7 µM | EC50 [2]: 2.44 µM | selectivity ratio [3]: 12.6

Compound: COc1ccc(CNCC(C)[C@H]2CCC3=Cc4c(cc(C)oc4=O)O[C@H]3C2)cc1 (single isomer, unassigned)
CC50 [1]: > 50 µM | EC50 [2]: 2.77 µM | selectivity ratio [3]: > 18.1

Compound: Cc1cc2c(c(=O)o1)C=C1CC[C@H](C(C)CNCc3ccc(C#N)cc3)C[C@@H]1O2 (mixture of isomers)
CC50 [1]: > 50 µM | EC50 [2]: > 50 µM

Compound: Cc1cc2c(c(=O)o1)C=C1CC[C@H](C(C)CNCc3ccc4cc(O)ccc4c3)C[C@@H]1O2 (mixture of isomers)
CC50 [1]: 24.1 µM | EC50 [2]: 0.459 µM | selectivity ratio [3]: 52.5

Compound: Cc1cc2c(c(=O)o1)C=C1CC[C@H](C(C)CNCc3cc(O)cc4ccccc34)C[C@@H]1O2 (mixture of isomers)
CC50 [1]: 18.2 µM | EC50 [2]: 0.586 µM | selectivity ratio [3]: 31.1

Compound: COc1ccc(CNCC(C)[C@H]2CCC3=Cc4c(cc(C)oc4=O)O[C@H]3C2)c2ccccc12 (stereo not given in full)
CC50 [1]: 15.3 µM | EC50 [2]: 0.621 µM | selectivity ratio [3]: 24.6

EC50 [4]: 0.9 µM | IC50 [6]: 1.2 µM | EC50 [7]: 0.6 µM
Compound: Cc1cc2c(c(=O)o1)C=C1CC[C@H](C(C)Cn3cnc(N)c4ncnc3-4)C[C@@H]1O2 (stereo not given in full)
selectivity ratio [5]: 33 | CC50 [1]: 39 µM | EC50 [2]: 0.12 µM | selectivity ratio [3]: 325

Compound: Cc1cc2c(c(=O)o1)C=C1CC[C@H](C(C)CNCc3cccc(O)c3)C[C@@H]1O2 (stereo not given in full)
CC50 [1]: > 50 µM | EC50 [2]: 4.66 µM | selectivity ratio [3]: > 10.7

Compound: Cc1cc2c(c(=O)o1)C=C1CC[C@H](C(C)CNCc3ccc(O)c4ccccc34)C[C@@H]1O2 (mixture of isomers)
EC50 [4]: 1.3 µM | CC50 [1]: 13.7 µM | EC50 [2]: 0.145 µM | EC50 [7]: 0.6 µM

Compound: Cc1cc2c(c(=O)o1)C=C1CC[C@H](C(C)CNCc3ccccc3)C[C@@H]1O2 (mixture of isomers)
CC50 [1]: 37.3 µM | EC50 [2]: 3.24 µM | selectivity ratio [3]: 11.5

Compound: COC(=O)c1ccc(CNCC(C)[C@H]2CCC3=Cc4c(cc(C)oc4=O)O[C@H]3C2)cc1 (mixture of isomers)
CC50 [1]: > 50 µM | EC50 [2]: 0.769 µM | selectivity ratio [3]: > 65

Compound: CCCCCCCCCCC(C)(C)C(=O)Nc1c(OC)cc(OC)cc1OC
Activity [8]: inactive

Compound: Cc1cc2c(c(=O)o1)C=C1CC[C@H](C(C)CNCc3ccc(N(C)C)cc3)C[C@@H]1O2 (mixture of isomers)
CC50 [1]: 38.2 µM | EC50 [2]: 4.36 µM | selectivity ratio [3]: 8.76

Compound: Cc1cc2c(c(=O)o1)C=C1CC[C@H](C(C)CNCc3c(O)ccc4ccccc34)C[C@@H]1O2 (mixture of isomers)
CC50 [1]: 26.4 µM | EC50 [2]: 0.198 µM | selectivity ratio [3]: 133

Compound: Cc1cc2c(c(=O)o1)C=C1CC[C@H](C(C)CNCc3ccc(Cl)cc3)C[C@@H]1O2 (mixture of isomers)
CC50 [1]: 48 µM | EC50 [2]: 2.79 µM | selectivity ratio [3]: 17.2

Compound: CC(=O)Oc1ccccc1C(=O)NCC(C)[C@H]1CCC2=Cc3c(cc(C)oc3=O)O[C@H]2C1 (mixture of isomers)
CC50 [1]: 8.35 µM | EC50 [2]: > 50 µM

Compound: Cc1cc2c(c(=O)o1)C=C1CC[C@H](C(C)CNCc3ccc(C=O)cc3)C[C@@H]1O2 (mixture of isomers)
CC50 [1]: 39.4 µM | EC50 [2]: 6.41 µM | selectivity ratio [3]: 6.15

Compound: COc1cc(CNCC(C)[C@H]2CCC3=Cc4c(cc(C)oc4=O)O[C@H]3C2)ccc1O (mixture of isomers)
CC50 [1]: 26.3 µM | EC50 [2]: 0.242 µM | selectivity ratio [3]: 109

Compound: Cc1cc2c(c(=O)o1)C=C1CC[C@H](C(C)CNCc3ccc4c(c3)OCO4)C[C@@H]1O2 (mixture of isomers)
CC50 [1]: > 50 µM | EC50 [2]: 1.18 µM | selectivity ratio [3]: > 42.4

Compound: COc1cc(CNCC(C)[C@H]2CCC3=Cc4c(cc(C)oc4=O)O[C@H]3C2)cc(OC)c1O (mixture of isomers)
CC50 [1]: > 50 µM | EC50 [2]: 1.26 µM | selectivity ratio [3]: > 39.7

EC50 [4]: 2.5 µM | IC50 [6]: 1.4 µM
Compound: Cc1cc2c(c(=O)o1)C=C1CC[C@H](C(C)CNCc3ccc(CO)cc3)C[C@@H]1O2 (mixture of isomers)
selectivity ratio [5]: > 36 | CC50 [1]: > 50 µM | EC50 [2]: 0.101 µM | selectivity ratio [3]: > 495

Compound: Cc1cc2c(c(=O)o1)C=C1CC[C@H](C(C)CNC(=O)c3ccccc3O)C[C@@H]1O2 (stereo not given in full)
CC50 [1]: 6.69 µM | EC50 [2]: 6.25 µM | selectivity ratio [3]: 1.07
